ChEMBL document CHEMBL1141137, “Design and synthesis of tricyclic imidazo[4,5-b]pyridin-2-ones as corticotropin-releasing factor-1 antagonists” (J Med Chem, 2005)

Columns and labels:
[1] = molecular target: T1, Corticotropin-releasing factor receptor 1 (Homo sapiens, UniProt P34998); test: Binding affinity for corticotropin-releasing factor-1 expressed in […] cells; format: cell-based
T1 sequence (P34998 whole entry): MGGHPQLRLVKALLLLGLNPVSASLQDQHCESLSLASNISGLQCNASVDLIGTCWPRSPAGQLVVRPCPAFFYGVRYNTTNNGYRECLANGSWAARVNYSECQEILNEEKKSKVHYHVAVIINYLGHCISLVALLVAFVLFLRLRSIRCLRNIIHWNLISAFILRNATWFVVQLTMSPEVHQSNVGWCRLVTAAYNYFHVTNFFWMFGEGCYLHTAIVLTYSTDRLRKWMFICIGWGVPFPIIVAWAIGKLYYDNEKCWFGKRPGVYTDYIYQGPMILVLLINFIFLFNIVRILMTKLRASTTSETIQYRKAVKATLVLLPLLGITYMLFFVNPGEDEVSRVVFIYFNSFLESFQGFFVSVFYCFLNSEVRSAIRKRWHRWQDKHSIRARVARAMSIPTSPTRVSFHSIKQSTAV
In short: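 Cloned human CRF1 receptor expressed in […] cells. Radiolabeled sauvagine used as ligand. Ki derived from dose–response curves over 1 nM to 10 μM. Values are the mean of three or more independent determinations.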

[2] = Oral bioavailability in Rat upon oral administration; format: ADME, organism-based; conditions: in vivo
In short: (§1)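 Male Sprague-Dawley rats given 10 mg/kg intravenously or orally. Plasma clearance, volume of distribution and terminal half-life taken from the iv arm. Plasma and brain Cmax taken after oral dosing. Oral bioavailability estimated. Brain exposure relative to plasma based on AUC (0–6 h).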

[3] = Terminal half life in rat was determined upon intravenous administration; conditions: in vivo
[4] = molecular target: T1, Corticotropin-releasing factor receptor 1; test: Inhibition of CRF stimulated cAMP production in CHO cells expressing CRF1 receptor; format: functional, cell-based
[5] = Volume distribution in rat was determined upon intravenous administration; conditions: in vivo
[6] = Concentration maximum in plasma of rat was determined after 1 h upon oral administration; format: ADME, organism-based; parameters: route oral; in short: as §1
[7] = Plasma clearance in rat was determined upon i.v. administration; format: ADME, organism-based; conditions: iv; in short: as §1
[8] = Concentration maximum in brain of rat was determined after 1 hr upon oral administration; format: ADME, organism-based; parameters: route oral; in short: as §1
[9] = Terminal half life in rat was determined upon oral administration; format: ADME, organism-based; conditions: in vivo

Structure (SMILES): CCCC(CCC)N1CCn2nc(-c3ccc(Cl)cc3Cl)c3nc(C)cc1c32
- Ki [1]: 4.5 nM

Structure (SMILES): CCCC(CCC)N1CCn2c(=O)n(-c3ccc(C(F)(F)F)cc3)c3nc(C)cc1c32
- Ki [1]: 17 nM

Structure (SMILES): CCCC(CCC)N1CCn2c(=O)n(-c3ccc(Cl)cc3Cl)c3nc(C)cc1c32
- Ki [1]: 5.1 nM

Structure (SMILES): CCCC(CCC)N1CCn2c(=O)n(-c3ccc(C(=O)OC)cc3)c3nc(C)cc1c32
- Ki [1]: 920 nM

Structure (SMILES): CCCC(CCC)N1CCn2c(=O)n(-c3ccc(OC)cc3)c3nc(C)cc1c32
- bioavailability [2]: 30%
- half-life [3]: 1.6 h
- IC50 [4]: 71 nM
- Vd [5]: 7.2 L/kg
- Ki [1]: 2 nM
- Cmax [6]: 356 ng/mL
- clearance [7]: 53.4 mL/min/kg
- Cmax [8]: 1180 ng/g

Structure (SMILES): CCC(CC)N1CCn2c(=O)n(-c3ccc(OC)cc3C)c3nc(C)cc1c32
- Ki [1]: 20 nM

Structure (SMILES): CCCC(CCC)N1CCn2c(=O)n(-c3ccc(C(C)C)cc3Br)c3nc(C)cc1c32
- Ki [1]: 1.1 nM

Structure (SMILES): CCCC(CCC)N1CCn2c(=O)n(-c3ccc(S(C)(=O)=O)cc3)c3nc(C)cc1c32
- Ki [1]: 460 nM

Structure (SMILES): CCCC(CCC)N1CCn2c(=O)n(-c3ccccc3OC)c3nc(C)cc1c32
- Ki [1]: 44 nM

Structure (SMILES): CCCC(CCC)N1CCn2c(=O)n(-c3cccc(OC)c3)c3nc(C)cc1c32
- Ki [1]: 130 nM

Structure (SMILES): CCC(CC)N1CCn2c(=O)n(-c3ccc(C(F)(F)F)cc3)c3nc(C)cc1c32
- Ki [1]: 170 nM

Structure (SMILES): CCC(CC)N1CCn2c(=O)n(-c3ccc(OC)cc3)c3nc(C)cc1c32
- Ki [1]: 8 nM

Structure (SMILES): CCCC(CCC)N1CCn2c(=O)n(-c3ccc(OC)nc3)c3nc(C)cc1c32
- Ki [1]: 60 nM

Structure (SMILES): CCCC(CCC)N1CCn2c(=O)n(-c3ccc(OCC)cc3)c3nc(C)cc1c32
- Ki [1]: 140 nM

Structure (SMILES): CCCC(CCC)N1CCn2c(=O)n(-c3ccc(Cl)cc3)c3nc(C)cc1c32
- Ki [1]: 12 nM

Structure (SMILES): CCCCN1CCn2c(=O)n(-c3ccc(OC)cc3)c3nc(C)cc1c32
- Ki [1]: 8800 nM

Structure (SMILES): COc1ccc(-n2c(=O)n3c4c(cc(C)nc42)N(C(C)C)CC3)cc1
- Ki [1]: > 10000 nM

Structure (SMILES): CCCC(CCC)N1CCn2c(=O)n(-c3ccc(Cl)cn3)c3nc(C)cc1c32
- Ki [1]: 23 nM

Structure (SMILES): CCC(CC)N1CCn2c(=O)n(-c3ccc(Cl)cc3)c3nc(C)cc1c32
- Ki [1]: 58 nM

Structure (SMILES): COCC(COC)Nc1nc(C)nc2c(-c3ccc(Cl)cc3Cl)c(C)nn12
- Vd [5]: 22 L/kg
- half-life [9]: 16 h

Structure (SMILES): CCCCN(CC)c1nc(C)nc2c1c(C)cn2-c1c(C)cc(C)cc1C [CP-154526]
- Vd [5]: 105 L/kg
- T1/2 [9]: 51 h
